Assay outcomes as filed in PubChem BioAssay.
Sampled rows, rich in hits. Any-hit rate of the full collection: about 2.2%.
COUP-TFII inh: blocks human COUP-TFII nuclear receptor; actives 0.7% (n = 370,000); HEK293T NGFI-A luciferase reporter, luminescence; inhibition, % at 8.6 µM; P24468;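 active = inhibition above a per-plate cutoff, mean inhibition of test wells between control levels plus 3 SD, cut at about 38% in these data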;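 note: cells cotransfected with COUP-TFII expression vector driving the NGFI-A reporter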
SMARCA2 act: increases SMARCA2 function in MMTV reporter cells; MG213 cells, MMTV-luciferase reporter, dexamethasone, overnight; AID 652017; actives 1% (n = 370,000); activation, % at 9.1 µM; in the data active = activation above about 7.8%
GalR3 antagonist: blocks the human galanin receptor 3 | inhibition, % at 3 µM | AID 651719 | HEK293 GalR3-CNG cAMP membrane potential fluorescence; galR3 body fused to GalR1 C-terminus | O60755 | actives 0.44% (n = 360,000);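 active = inhibition above the screen-wide average plus 3 SD, cut at about 13% in these data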;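 note: forskolin and galanin both at EC90 stimulate the cells; cAMP rise reported by CNG channel membrane potential dye signal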
NR2E3 ag-1: human photoreceptor-specific nuclear receptor agonism | inhibition of corepressor binding, % at 3.98 µM | actives 0.35% (n = 360,000) | CHO-S Gal4-NCOR/VP16-NR2E3 two-hybrid, luciferase | Q9Y5X4;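 active = inhibition above the mean of all tested compounds plus 3 SD, cut at about 70% in these data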;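 note: higher means lower luciferase signal from less NR2E3 corepressor binding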
Target sequence (Q9Y5X4 whole entry, looked up, the tested form may be a part): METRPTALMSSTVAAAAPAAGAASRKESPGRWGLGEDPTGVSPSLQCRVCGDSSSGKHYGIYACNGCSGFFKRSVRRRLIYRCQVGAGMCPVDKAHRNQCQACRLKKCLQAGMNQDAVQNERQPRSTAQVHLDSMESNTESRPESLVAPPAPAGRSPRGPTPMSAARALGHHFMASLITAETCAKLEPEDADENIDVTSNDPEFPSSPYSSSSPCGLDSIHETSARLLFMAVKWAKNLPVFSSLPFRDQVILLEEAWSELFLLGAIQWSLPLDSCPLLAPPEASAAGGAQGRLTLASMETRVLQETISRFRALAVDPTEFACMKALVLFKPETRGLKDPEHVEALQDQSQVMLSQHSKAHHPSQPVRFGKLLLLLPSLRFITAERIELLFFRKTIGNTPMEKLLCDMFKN
NR2E3 ag-2: agonists of human nuclear receptor NR2E3; Q9Y5X4; GST-NR2E3/biotin-RetCOR TR-FRET, 1536-well; inhibition of corepressor binding, % at 4.78 µM; actives 0.12% (n = 320,000);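 active = percent inhibition above the cutoff of mean plus 3 SD of all tested compounds, set per screening campaign, cut at about 20% in these data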
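Material: NR2E3–RetCOR corepressor complex | Quantity: 1.35 nM GST-tagged NR2E3 final | Schedule: 5 h at 4 °C | Replication: Singlicate compound wells | Reagent: RetCOR corepressor, biotinylated, 7 nM | Controls: Biotin wells as high control, 0.6% DMSO wells as low control | Signal: TR-FRET, Eu(K)-anti-GST donor, streptavidin-D2 acceptor, ex 340, em 617/671 nm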
Gal4-VP16 ctr: inhibits VP16 reporter, flagging COUP-TFII antagonist hits; AID 687007; shares compounds with COUP-TFII inh; inhibition, % at 8.5 µM; HEK293 Gal4-VP16 luciferase reporter, luminescence; actives 25% (n = 2,500); in the data active = inhibition above about 13%
COUP-TFII conf: COUP-TFII (NR2F2) inhibition, confirmation assay; shares compounds with COUP-TFII inh; HEK293 NGFI-A luciferase reporter, luminescence; inhibition, % at 8.5 µM; actives 45% (n = 2,500); AID 687008;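 active = mean inhibition over three repeats above a set limit taken from the earlier primary screen, cut at about 38% in these data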
Numbers stand for hits; – = inactive; · = not tested or not shown.

SMILES	COUP-TFII inh	SMARCA2 act	GalR3 antagonist	NR2E3 ag-1	NR2E3 ag-2	Gal4-VP16 ctr	COUP-TFII conf
CCOc1ccc(CCNC(=O)c2cc3sccc3n2CC)cc1OC	57	–	·	·	·	–	–
COC(=O)/C=C1\OCc2ccc(C)cc21	–	–	–	·	·	·	·
O=C(Nc1ccc(N2CCN(c3ccc(C(F)(F)F)cn3)CC2)nc1)c1cccs1	–	–	–	–	–	·	·
COc1ccc([C@H]2CC(=O)C=C(c3ccc(Oc4ccccc4)cc3)C2)cc1OC	44.2	–	–	–	–	–	–
Cc1ncccc1C(=O)N1CCCC(c2cc(C(=O)Nc3ccc(C(C)(C)C)cc3)no2)C1 (stereo not drawn)	40	–	–	–	·	–	–
Cc1cc(C(=O)OCCCN(C)C2CN(Cc3cn(Cc4ccccc4C(F)(F)F)nn3)S(=O)(=O)C2)no1 (stereo not drawn)	–	–	·	·	·	·	·
O=C(Nc1ccc(N2CCN(c3ncccc3C(F)(F)F)CC2)nc1)c1cccs1	52	–	–	–	–	–	40
CC(=O)N[C@@H](C)c1nc2ccccc2n1CCCN1CCN(c2nc(-c3ccc(C)cc3)cs2)CC1	62	–	–	–	–	–	48
COc1ccc(-c2cc(C3CCN(c4ccc(C(C)=O)cc4[N+](=O)[O-])CC3)[nH]n2)cc1	42	–	–	73	–	–	–
COCCn1c(C)cc(C(=O)CSc2ccc(NC(C)=O)cc2)c1C	–	–	–	–	–	·	·
CCC1CCCCN1C(=O)CCCOc1ccccc1 (stereo not drawn)	–	–	–	–	–	·	·
CCOC(=O)Cc1nn(Cc2nc(-c3ccc(C#N)cc3)cs2)c(=O)c2ccccc12	39	–	–	–	–	17	–
Cc1ccc(-c2cc3onc(-c4ccccc4)c3c(=O)n2C)cc1	43	–	–	–	–	34	72
COc1ccc(N/C(N)=N/c2nc(C)cc(C)n2)cc1	–	–	–	–	·	·	·
COCCN=C1NN=C(c2cc(C)n(CC3CCCO3)c2C)CS1 (stereo not drawn)	–	–	–	–	–	·	·
O=C(Nc1ccc(F)c(Cl)c1)C1Cc2c(-c3ccco3)ccnc2O1 (stereo not drawn)	41	–	–	–	·	–	–
CCc1nc2sc(C(C)=O)c(N)c2c2c1CCCC2	–	–	–	–	–	·	·
O=C(CN1C(=O)c2ccccc2S1(=O)=O)c1ccccc1	–	–	–	–	–	·	·
Cc1ccc(C)c(NC(=O)Cn2nnc(-c3ccncc3)n2)c1	–	–	·	·	·	·	·
O=C1C(Cl)=C(Nc2ccc3cn[nH]c3c2)C(=O)c2ccccc21	41.2	–	–	–	–	–	–
Cc1cccnc1NC(=O)c1ccc([N+](=O)[O-])o1	–	–	–	–	–	·	·
O=C(NC1CCCCN(Cc2cccc(Cl)c2)C1=O)c1ccc(COc2ccccc2)cc1 (stereo not drawn)	48	–	·	·	·	–	–
Cc1ccc(CNC(=O)COC(=O)c2ccc(Br)cc2)cc1	–	–	–	–	–	·	·
O=S(Cc1ccc(Br)cc1)Cc1nnc(SCc2ccc(Cl)cc2)n1-c1ccccc1 (stereo not drawn)	45.2	–	–	–	–	–	–
O=C(COC(=O)c1ccc[nH]c1=O)Nc1ccc(N2CCCCC2)cc1	86	–	–	–	·	77	71
SMILES	COUP-TFII inh	SMARCA2 act	GalR3 antagonist	NR2E3 ag-1	NR2E3 ag-2	Gal4-VP16 ctr	COUP-TFII conf
Cc1cc(CNC[C@H]2O[C@@H](n3cnc(C(N)=O)n3)[C@H](O)[C@@H]2O)c(C)n1-c1cccnc1	–	–	–	–	·	·	·
Cc1ccc(NC(=O)c2cc(C)n(-c3cccc(C)c3)c2C)cc1	38	–	–	–	–	–	38
CCOC(=O)Oc1c(OC)cc(C(=O)O[C@@H]2C[C@@H]3CN4CCc5c([nH]c6cc(OC)ccc56)[C@H]4C[C@@H]3[C@H](C(=O)OC)[C@H]2OC)cc1OC	50	–	–	–	–	–	43
Cn1c(=O)[nH]c(=O)c2c1nc(N1CCCCC1)n2CCSc1nc2ccccc2o1	–	–	·	–	–	·	·
Oc1cccc2cc(Nc3ccccc3)cnc12	55	–	–	–	·	–	46
O=C(CSc1ccccc1)NC1CCCCN(Cc2cccc(Cl)c2)C1=O (stereo not drawn)	–	–	·	·	·	·	·
Cc1ccc(CN2CCCCC(NC(=O)Nc3ccccc3)C2=O)cc1 (stereo not drawn)	–	–	·	·	·	·	·
CCn1c(C(=O)NCCCc2ccccc2)cc2sccc21	–	–	–	–	–	·	·
CC(=O)c1ccc(N2CCN(C(=O)/C=C/c3ccc(S(=O)(=O)NCc4ccco4)cc3)CC2)cc1	54	–	–	–	–	–	–
CC(C)(C)c1ccc(NC(=O)c2cc(C3CCCN(S(=O)(=O)c4cccc5cccnc45)C3)on2)cc1 (stereo not drawn)	–	–	–	–	·	·	·
COC(=O)CNC(=O)[C@H](Cc1ccccc1)NC1(C(=O)NCCc2c[nH]c3ccccc23)CCCCC1	–	·	·	·	·	·	·
Cc1ccc2[nH]cc(/C=C/c3cc[n+](C)cc3)c2c1	43	–	–	–	·	–	–
Nc1ccc2nc(CCCCc3nc4ccccc4[nH]3)[nH]c2c1	–	–	–	–	·	·	·
O=C(Nc1ccccc1)c1cc(C2CCCN(C(=O)c3ccccc3)C2)on1 (stereo not drawn)	–	–	–	–	·	·	·
N#CCC1(O)C(=O)Nc2ccccc21 (stereo not drawn)	–	–	–	·	·	·	·
CN1C(=O)c2cc(NC(=O)Nc3ccccc3)ccc2OC[C@H]2O[C@@H](CC(=O)NC3CCC3)CC[C@@H]21	–	–	·	·	·	·	·
C=C(C)CSc1nnc(-c2cc(-c3ccc(OC)cc3)n[nH]2)n1N	–	–	·	·	·	·	·
O=C(CSc1nc2nc(-c3cccs3)cc(C(F)(F)F)c2c(=O)[nH]1)C(F)(F)F	38.1	–	–	–	–	–	–
COc1ccc2c(/C=C/c3cc[n+](C)cc3)c[nH]c2c1	38	–	–	–	–	–	39
CC(=O)c1cc(-c2ccccc2)n(CC(=O)NCc2ccccc2)c1C	–	–	·	·	·	·	·
